Laboratory results taken from ChEMBL document CHEMBL1142169, “In vitro antibacterial activity of the pyrrolopyrazolyl-substituted oxazolidinone RWJ-416457” (2007).
Converted amounts (≈) assume the structure as drawn.

How the values were obtained:
Type in all cases: functional
Staphylococcus aureus [1] = test: Antibacterial activity against Staphylococcus aureus
Summary of the method: (§1)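 MIC by CLSI (formerly NCCLS) broth microdilution for aerobically growing bacteria.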

Staphylococcus aureus [2] = test: Antibacterial activity against methicillin-susceptible Staphylococcus aureus; summary of the method: as §1
Staphylococcus aureus [3] = test: Antibacterial activity against methicillin-resistant Staphylococcus aureus; summary of the method: as §1
Staphylococcus aureus [4] = test: Antibacterial activity against vancomycin-intermediate methicillin-resistant Staphylococcus aureus; summary of the method: as §1
Staphylococcus aureus [5] = test: Antibacterial activity against community-acquired methicillin-resistant Staphylococcus aureus; summary of the method: as §1
Staphylococcus [6] = test: Antibacterial activity against coagulase-negative staphylococci; summary of the method: as §1
Staphylococcus [7] = test: Antibacterial activity against methicillin-susceptible coagulase-negative staphylococci; summary of the method: as §1
Staphylococcus [8] = test: Antibacterial activity against methicillin-resistant coagulase-negative staphylococci; summary of the method: as §1
Enterococcus faecium = test: Antibacterial activity against linezolid-susceptible Enterococcus faecium; summary of the method: as §1
Enterococcus faecalis [9] = test: Antibacterial activity against linezolid-susceptible Enterococcus faecalis; summary of the method: as §1
Streptococcus pyogenes = test: Antibacterial activity against macrolide-resistant Streptococcus pyogenes; summary of the method: as §1
Streptococcus pneumoniae [10] = test: Antibacterial activity against Streptococcus pneumoniae; summary of the method: as §1
Streptococcus pneumoniae [11] = test: Antibacterial activity against penicillin-resistant Streptococcus pneumoniae; summary of the method: as §1
Streptococcus pneumoniae [12] = test: Antibacterial activity against macrolide-resistant Streptococcus pneumoniae; summary of the method: as §1
Streptococcus pneumoniae [13] = test: Antibacterial activity against fluoroquinolone-resistant Streptococcus pneumoniae; summary of the method: as §1
Moraxella catarrhalis = test: Antibacterial activity against Moraxella catarrhalis
Summary of the method: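 MIC determined by the CLSI (formerly NCCLS) broth microdilution procedure for aerobically growing bacteria.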

Legionella pneumophila = test: Antibacterial activity against Legionella pneumophila
Summary of the method: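 L. pneumophila broth microdilution. Inoculum suspended in buffered yeast extract broth and added to wells holding serial antibiotic dilutions. Incubated aerobically at 34°C to 36°C for 48 h. MIC taken as the lowest concentration inhibiting visible growth.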

[14] = tested on: Mycoplasmoides pneumoniae; test: Antibacterial activity against Mycoplasma pneumoniae
Summary of the method: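 Microbroth MIC following Waites et al. Isolates were titred in SP4 glucose broth by serial 10-fold dilution to count color changing units. Drug was serially diluted in antibiotic-free SP4 glucose broth and inoculated at 104 CCU/ml, then incubated at 35°C until control wells changed color. The MIC was the lowest concentration preventing color change.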

Staphylococcus aureus [15] = test: Antibacterial activity against methicillin-resistant Staphylococcus aureus OC 2878 by time kill experiments
Summary of the method: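 Time-kill by CLSI methodology with drug at four times the MIC against MRSA OC 2878, alongside a drug-free control culture. Viable counts were followed over time.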

Enterococcus faecalis [16] = test: Antibacterial activity against Enterococcus faecalis ATCC 51922 by time kill experiments
Summary of the method: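 Time-kill curves run per CLSI methodology, with drug at four times the MIC measured for the isolate. Growth in drug-containing medium was followed alongside a drug-free control medium over time.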

| Compound | MIC50 (Staphylococcus aureus [1]) [µg/mL] | MIC90 (Staphylococcus aureus [1]) [µg/mL] | MIC50 (Staphylococcus aureus [2]) [µg/mL] | MIC90 (Staphylococcus aureus [2]) [µg/mL] | MIC50 (Staphylococcus aureus [3]) [µg/mL] | MIC90 (Staphylococcus aureus [3]) [µg/mL] | MIC50 (Staphylococcus aureus [4]) [µg/mL] | MIC90 (Staphylococcus aureus [4]) [µg/mL] | MIC50 (Staphylococcus aureus [5]) [µg/mL] | MIC90 (Staphylococcus aureus [5]) [µg/mL] | MIC50 (Staphylococcus [6]) [µg/mL] | MIC90 (Staphylococcus [6]) [µg/mL] | MIC50 (Staphylococcus [7]) [µg/mL] | MIC90 (Staphylococcus [7]) [µg/mL] | MIC50 (Staphylococcus [8]) [µg/mL] | MIC90 (Staphylococcus [8]) [µg/mL] | MIC50 (Enterococcus faecium) [µg/mL] | MIC90 (Enterococcus faecium) [µg/mL] | MIC50 (Enterococcus faecalis [9]) [µg/mL] | MIC90 (Enterococcus faecalis [9]) [µg/mL] | other results |
| --- | --- | --- | --- | --- | --- | --- | --- | --- | --- | --- | --- | --- | --- | --- | --- | --- | --- | --- | --- | --- | --- |
| CC(=O)NC[C@H]1CN(c2ccc(N3Cc4cn(C)nc4C3)c(F)c2)C(=O)O1 | 1 (≈ 2.68 µM) | 2 (≈ 5.36 µM) | 1 (≈ 2.68 µM) | 2 (≈ 5.36 µM) | 1 (≈ 2.68 µM) | 2 (≈ 5.36 µM) | 0.5 (≈ 1.34 µM) | 2 (≈ 5.36 µM) | 1 (≈ 2.68 µM) | 2 (≈ 5.36 µM) | 0.5 (≈ 1.34 µM) | 1 (≈ 2.68 µM) | 0.5 (≈ 1.34 µM) | 0.5 (≈ 1.34 µM) | 0.5 (≈ 1.34 µM) | 1 (≈ 2.68 µM) | 1 (≈ 2.68 µM) | 1 (≈ 2.68 µM) | 0.5 (≈ 1.34 µM) | 1 (≈ 2.68 µM) | MIC50 (Streptococcus pyogenes): 0.5 µg/mL (≈ 1.34 µM); MIC90 (Streptococcus pyogenes): 0.5 µg/mL (≈ 1.34 µM); MIC50 (Streptococcus pneumoniae [10]): 0.5 µg/mL (≈ 1.34 µM); MIC90 (Streptococcus pneumoniae [10]): 0.5 µg/mL (≈ 1.34 µM); MIC50 (Streptococcus pneumoniae [11]): 0.5 µg/mL (≈ 1.34 µM); MIC90 (Streptococcus pneumoniae [11]): 0.5 µg/mL (≈ 1.34 µM); MIC50 (Streptococcus pneumoniae [12]): 0.5 µg/mL (≈ 1.34 µM); MIC90 (Streptococcus pneumoniae [12]): 0.5 µg/mL (≈ 1.34 µM); MIC50 (Streptococcus pneumoniae [13]): 0.5 µg/mL (≈ 1.34 µM); MIC90 (Streptococcus pneumoniae [13]): 0.5 µg/mL (≈ 1.34 µM); MIC50 (Moraxella catarrhalis): 2 µg/mL (≈ 5.36 µM); MIC90 (Moraxella catarrhalis): 4 µg/mL (≈ 10.7 µM); MIC50 (Legionella pneumophila): 4 µg/mL (≈ 10.7 µM); MIC90 (Legionella pneumophila): 8 µg/mL (≈ 21.4 µM); MIC50 [14]: 16 µg/mL (≈ 42.9 µM); MIC90 [14]: 32 µg/mL (≈ 85.7 µM); MIC (Staphylococcus aureus [15]): 1 µg/mL (≈ 2.68 µM); MIC (Enterococcus faecalis [16]): 1 µg/mL (≈ 2.68 µM) |
| CC[C@H]1OC(=O)[C@H](C)[C@@H](O[C@H]2C[C@@](C)(OC)[C@@H](O)[C@H](C)O2)[C@H](C)[C@@H](O[C@@H]2O[C@H](C)C[C@H](N(C)C)[C@H]2O)[C@](C)(O)C[C@@H](C)C(=O)[C@H](C)[C@@H](O)[C@]1(C)O [ERYTHROMYCIN] | – | – | – | – | – | – | – | – | – | – | – | – | – | – | – | – | – | – | – | – | MIC50 (Streptococcus pyogenes): 8 µg/mL (≈ 10.9 µM); MIC90 (Streptococcus pyogenes): > 16 µg/mL; MIC50 (Streptococcus pneumoniae [12]): 4 µg/mL (≈ 5.45 µM); MIC90 (Streptococcus pneumoniae [12]): > 16 µg/mL; MIC50 (Moraxella catarrhalis): 0.25 µg/mL (≈ 0.341 µM); MIC90 (Moraxella catarrhalis): 0.25 µg/mL (≈ 0.341 µM) |
| C[C@H]1COc2c(N3CCN(C)CC3)c(F)cc3c(=O)c(C(=O)O)cn1c23.C[C@H]1COc2c(N3CCN(C)CC3)c(F)cc3c(=O)c(C(=O)O)cn1c23.O [LEVOFLOXACIN] | – | – | – | – | – | – | – | – | – | – | – | – | – | – | – | – | – | – | – | – | MIC50 (Streptococcus pneumoniae [13]): 16 µg/mL; MIC90 (Streptococcus pneumoniae [13]): > 16 µg/mL; MIC50 (Legionella pneumophila): 0.12 µg/mL; MIC90 (Legionella pneumophila): 0.5 µg/mL; MIC50 [14]: 0.5 µg/mL; MIC90 [14]: 1 µg/mL |
| CC(=O)NC[C@H]1CN(c2ccc(N3CCOCC3)c(F)c2)C(=O)O1 [LINEZOLID] | 4 (≈ 11.9 µM) | 4 (≈ 11.9 µM) | 2 (≈ 5.93 µM) | 4 (≈ 11.9 µM) | 4 (≈ 11.9 µM) | 4 (≈ 11.9 µM) | 1 (≈ 2.96 µM) | 4 (≈ 11.9 µM) | 4 (≈ 11.9 µM) | 4 (≈ 11.9 µM) | 2 (≈ 5.93 µM) | 2 (≈ 5.93 µM) | 1 (≈ 2.96 µM) | 2 (≈ 5.93 µM) | 2 (≈ 5.93 µM) | 2 (≈ 5.93 µM) | 2 (≈ 5.93 µM) | 4 (≈ 11.9 µM) | 2 (≈ 5.93 µM) | 2 (≈ 5.93 µM) | MIC50 (Streptococcus pyogenes): 1 µg/mL (≈ 2.96 µM); MIC90 (Streptococcus pyogenes): 2 µg/mL (≈ 5.93 µM); MIC50 (Streptococcus pneumoniae [10]): 1 µg/mL (≈ 2.96 µM); MIC90 (Streptococcus pneumoniae [10]): 1 µg/mL (≈ 2.96 µM); MIC50 (Streptococcus pneumoniae [11]): 1 µg/mL (≈ 2.96 µM); MIC90 (Streptococcus pneumoniae [11]): 1 µg/mL (≈ 2.96 µM); MIC50 (Streptococcus pneumoniae [12]): 1 µg/mL (≈ 2.96 µM); MIC90 (Streptococcus pneumoniae [12]): 1 µg/mL (≈ 2.96 µM); MIC50 (Streptococcus pneumoniae [13]): 0.5 µg/mL (≈ 1.48 µM); MIC90 (Streptococcus pneumoniae [13]): 1 µg/mL (≈ 2.96 µM); MIC50 (Moraxella catarrhalis): 8 µg/mL (≈ 23.7 µM); MIC90 (Moraxella catarrhalis): 8 µg/mL (≈ 23.7 µM); MIC50 (Legionella pneumophila): 4 µg/mL (≈ 11.9 µM); MIC90 (Legionella pneumophila): 16 µg/mL (≈ 47.4 µM); MIC50 [14]: > 64 µg/mL; MIC90 [14]: > 64 µg/mL |
| Cc1onc(-c2ccccc2)c1C(=O)N[C@@H]1C(=O)N2[C@@H]1SC(C)(C)[C@@H]2C(=O)O [OXACILLIN] | – | – | – | – | > 32 | > 32 | > 32 | > 32 | 32 (≈ 79.7 µM) | 32 (≈ 79.7 µM) | > 16 | > 16 | 0.12 (≈ 0.299 µM) | 0.25 (≈ 0.623 µM) | > 16 | > 16 | – | – | – | – | – |
| CC1(C)S[C@@H]2[C@H](NC(=O)Cc3ccccc3)C(=O)N2[C@H]1C(=O)O [PENICILLIN G] | – | – | – | – | – | – | – | – | – | – | – | – | – | – | – | – | – | – | – | – | MIC50 (Streptococcus pneumoniae [11]): 2 µg/mL (≈ 5.98 µM); MIC90 (Streptococcus pneumoniae [11]): 4 µg/mL (≈ 12 µM) |
| CN[C@H](CC(C)C)C(=O)N[C@H]1C(=O)N[C@@H](CC(N)=O)C(=O)N[C@H]2C(=O)N[C@H]3C(=O)N[C@H](C(=O)N[C@H](C(=O)O)c4cc(O)cc(O)c4-c4cc3ccc4O)[C@H](O)c3ccc(c(Cl)c3)Oc3cc2cc(c3O[C@@H]2O[C@H](CO)[C@@H](O)[C@H](O)[C@H]2O[C@H]2C[C@](C)(N)[C@H](O)[C@H](C)O2)Oc2ccc(cc2Cl)[C@H]1O [VANCOMYCIN] | 1 (≈ 0.69 µM) | 4 (≈ 2.76 µM) | 1 (≈ 0.69 µM) | 2 (≈ 1.38 µM) | 1 (≈ 0.69 µM) | 4 (≈ 2.76 µM) | 4 (≈ 2.76 µM) | 8 (≈ 5.52 µM) | 1 (≈ 0.69 µM) | 1 (≈ 0.69 µM) | 2 (≈ 1.38 µM) | 4 (≈ 2.76 µM) | 2 (≈ 1.38 µM) | 4 (≈ 2.76 µM) | 2 (≈ 1.38 µM) | 4 (≈ 2.76 µM) | > 16 | > 16 | 4 (≈ 2.76 µM) | > 16 | – |
